Common to all, as to assay type: cell-based
Series [1] is described as follows: Cytotoxicity against human Raji cells assessed as cell viability at 3.2 nmol by trypan blue staining. The note with it: read-out: Activity. The gist of the method:
(§1)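 Raji cells grown to 10^6 cells/mL, pelleted and resuspended in RPMI 1640 with 10% FCS, 4 mM n-butyric acid and 32 pmol TPA (20 ng/mL). Test agent added in DMSO at mole ratios to TPA (1000 = 32 nmol, 500 = 16 nmol, 100 = 3.2 nmol, 10 = 0.32 nmol). Incubated 37 °C for 48 h. Viability counted by hemocytometer with Trypan Blue.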

The test system of series [2] is Raji. Put plainly: Inhibition of 12-O-tetradecanoylphorbol-13-acetate-induced EBV-early antigen activation in human Raji cells assessed as EA activation at 3.2 nmol relative to 12-O-tetradecanoylphorbol-13-acetate. The arrangement: scale not given: the % may be the effect or the level left. To be noted: human gammaherpesvirus 4. The gist of the method:
(§2)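 Raji cells at 10^6 cells/mL resuspended in RPMI 1640 with 10% FCS, 4 mM n-butyric acid as inducer and 32 pmol TPA (20 ng/mL in DMSO), plus test agent in DMSO (32, 16, 3.2 or 0.32 nmol). Held 37 °C for 48 h. EA-positive cells scored blind, at least 500 cells per assay. Values are % of the TPA positive control (100%), ± s.d.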

Series [3] in a line: Cytotoxicity against human Raji cells assessed as cell viability at 16 nmol by trypan blue staining. The note with it: read-out: Activity. The gist of the method: as §1
Series [4] relates to Raji. Put plainly: Inhibition of 12-O-tetradecanoylphorbol-13-acetate-induced EBV-early antigen activation in human Raji cells assessed as EA activation at 32 nmol relative to 12-O-tetradecanoylphorbol-13-acetate. More on the design: scale not given: the % may be the effect or the level left. The note with it: human gammaherpesvirus 4. The gist of the method: as §2
Series [5] in a line: Cytotoxicity against human Raji cells assessed as cell viability at 32 nmol by trypan blue staining. The note with it: read-out: Activity. The gist of the method: as §1
The nature of series [6]: Cytotoxicity against human Raji cells assessed as cell viability at 0.32 nmol by trypan blue staining. The note with it: read-out: Activity. The gist of the method: as §1
In series [7] the test system is Raji. Put plainly: Inhibition of 12-O-tetradecanoylphorbol-13-acetate-induced EBV-early antigen activation in human Raji cells assessed as EA activation at 0.32 nmol relative to 12-O-tetradecanoylphorbol-13-acetate. The note with it: human gammaherpesvirus 4. More on the design: scale not given: the % may be the effect or the level left. The gist of the method:
as §2

Series [8] concerns Raji. Put plainly: Inhibition of 12-O-tetradecanoylphorbol-13-acetate-induced EBV-early antigen activation in human Raji cells assessed as EA activation at 16 nmol relative to 12-O-tetradecanoylphorbol-13-acetate. The arrangement: scale not given: the % may be the effect or the level left. To be noted: human gammaherpesvirus 4. The gist of the method: as §2

Take `CC1(O)CC(CC2(C)OC2COc2ccc3ccc(=O)oc3c2)OC1=O` (stereo not given) [CLAUSLACTONE H]: the viability at 3.2 nmol in series [1] is above 80%. For the same molecule, the Activity stood at 88.4% in the series on Raji [2], 25.1% in the series with Raji [4], 100% in the series with Raji [7] and 60.4% with Raji [8]. Besides, the viability at 16 nmol in series [3] was above 80%. Moreover, in series [5], the viability at 32 nmol was 60%. The viability at 0.32 nmol in series [6] was above 80%.
For `CC1(CC2C=C(CO)C(=O)O2)OC1COc1ccc2ccc(=O)oc2c1` (stereo not given) [CLAUSLACTONE J], in series [1], the viability at 3.2 nmol was above 80%. In addition, the Activity in the series with Raji [2] came out at 85.2%; in the series with Raji [4], 27.4%; in the series with Raji [7] it was 100%; in the series on Raji [8], 65.8%. The viability at 16 nmol in series [3] was above 80%. Moreover, the viability at 32 nmol in series [5] is 60%. The viability at 0.32 nmol in series [6] was above 80%.
Turning to `C=C1CC(CC2(C)OC2COc2ccc3ccc(=O)oc3c2)OC1=O` (stereo not given) [CLAUSLACTONE F], in series [1], the viability at 3.2 nmol is above 80%. Besides, the Activity with Raji [2] came out at 89.6%; in the series with Raji [4], 29.3%; in the series on Raji [7] it was 100%; with Raji [8] it was 62.7%. Besides, the viability at 16 nmol in series [3] was above 80%. Moreover, the viability at 32 nmol in series [5] came out at 60%. Moreover, the viability at 0.32 nmol in series [6] is above 80%.
For `CC(O)(CC1CC(O)(CO)C(=O)O1)C1COc2ccc3ccc(=O)oc3c2O1` (stereo not given) [CLAUSLACTONE C], the viability at 3.2 nmol in series [1] is above 80%. Further, the Activity in the series with Raji [2] came out at 80.1%; in the series on Raji [4], 10.3%; in the series on Raji [7] it was 95.3%; with Raji [8] it was 46.9%. Also, in series [3], the viability at 16 nmol is above 80%. The viability at 32 nmol in series [5] is 60%. Also, the viability at 0.32 nmol in series [6] is above 80%.
In the case of `COc1ccc2ccc(=O)oc2c1` [HERNIARIN], the viability at 3.2 nmol in series [1] is above 80%. Further, the Activity in the series on Raji [2] stood at 100%; with Raji [4] it was 0%; in the series with Raji [7] it was 100%; in the series on Raji [8] it was 71.7%. Further, the viability at 16 nmol in series [3] is 60%. Also, the viability at 32 nmol in series [5] worked out at 30%. The viability at 0.32 nmol in series [6] is above 80%.
As for `C/C(=C\COc1ccc2ccc(=O)oc2c1)CC1CC(O)(CO)C(=O)O1` (stereo not given) [CLAUSLACTONE I], the viability at 3.2 nmol in series [1] was above 80%. Also, the Activity worked out at 82.5% in the series on Raji [2], 20.6% in the series on Raji [4], 100% with Raji [7] and 54.3% in the series with Raji [8]. Also, the viability at 16 nmol in series [3] was above 80%. Besides, the viability at 32 nmol in series [5] stood at 60%. Also, the viability at 0.32 nmol in series [6] was above 80%.
For the molecule `CC(O)(CC1C=C(CO)C(=O)O1)C1COc2ccc3ccc(=O)oc3c2O1` (stereo not given) [CLAUSLACTONE D], the viability at 3.2 nmol in series [1] was above 80%. Moreover, the Activity with Raji [2] was determined as 84.8%; with Raji [4], 19.6%; with Raji [7] it was 100%; with Raji [8], 52.3%. In addition, the viability at 16 nmol in series [3] was above 80%. Besides, the viability at 32 nmol in series [5] was 60%. For the same molecule, in series [6], the viability at 0.32 nmol is above 80%.
In the case of `C=C1CC(C/C(C)=C/COc2ccc3ccc(=O)oc3c2O)OC1=O` (stereo not given) [CLAUSLACTONE E], the viability at 3.2 nmol in series [1] is above 80%. Besides, the Activity with Raji [2] was found to be 86.2%; in the series on Raji [4], 22.4%; in the series on Raji [7] it was 100%; with Raji [8] it was 58.8%. The viability at 16 nmol in series [3] was above 80%. In addition, the viability at 32 nmol in series [5] came to 60%. Besides, the viability at 0.32 nmol in series [6] is above 80%.
Consider `C=C1CC(CC(C)(O)C2COc3ccc4ccc(=O)oc4c3O2)OC1=O` (stereo not given) [CLAUSLACTONE A], for which, in series [1], the viability at 3.2 nmol is above 80%. The Activity in the series on Raji [2] is 85.2%; with Raji [4] it was 26.4%; in the series with Raji [7] it was 100%; with Raji [8], 59.2%. Further, the viability at 16 nmol in series [3] was above 80%. Also, in series [5], the viability at 32 nmol came out at 60%. Further, the viability at 0.32 nmol in series [6] is above 80%.
Consider `CC1(O)CC(CC(C)(O)C2COc3ccc4ccc(=O)oc4c3O2)OC1=O` (stereo not given) [CLAUSLACTONE B], for which the viability at 3.2 nmol in series [1] was above 80%. In addition, the Activity with Raji [2] came out at 82.7%; with Raji [4], 17.1%; in the series with Raji [7], 100%; with Raji [8], 50.5%. In series [3], the viability at 16 nmol was above 80%. Moreover, the viability at 32 nmol in series [5] was determined as 60%. In addition, in series [6], the viability at 0.32 nmol is above 80%.
